# Assay outcomes from PubChem BioAssay.
# Autophagy HCS = autophagy modulation, high-content screen. actives 0.98% (n = 190,000). MEF GFP-LC3 puncta imaging; test concentration mostly 10 µM. calls only at 10 µM (by protocol). AID 463193;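 active = percentage of spot-positive cells more than 3 SD above its plate mean, without a fluorescence outlier flag or 80% toxicity; inconclusive = no clear call, values can overlap the other calls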;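 also: spot-positive cell cutoff set from DMSO-treated cells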
# Ins promoter up = MIN6 insulin promoter up-regulation; MIN6 insulin promoter-GFP reporter, high-content imaging; stronger effect = higher value; z-score at 5 µM; actives 0.3% (n = 190,000); AID 1625;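 active = z-score above 3 at 5 µM with at least 500 cells counted in the well; inconclusive = wells under 500 cells, flagged as cytotoxic or low count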
# ABCB1 block = blocks JC-1 efflux by human ABCB1 transporter | CCRF-Adr cells, flow cytometry | inhibition, % at 6.6 µM | actives 0.067% (n = 190,000); in the data active = inhibition above about 40%;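 also: 0% = vehicle and 100% = reference inhibitor; higher value means more JC-1 retained so stronger ABCB1 efflux block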
# sdo1 growth = sdo1-depleted yeast growth rescue | actives 0.21% (n = 140,000) | z-score at 10 µM | S. cerevisiae sdo1-depleted JHY4D growth rescue, OD600 30 h; stronger effect = higher value; pdr5 snq2 efflux-pump mutant strain;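 active = z-score above 3 at both the 24 hr and the 30 hr optical density reads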;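 also: z-score against mean and SD of all compound wells on the same plate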
# ROMK mod = modulates human ROMK potassium channel activity; P48048; Tet-inducible ROMK, thallium flux fluorescence; actives lie on both sides; B-score at 10 µM; actives 2% (n = 130,000);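 active = signal ratio slope over the read window, or its plate-corrected B-score, at least 3 SD from the plate mean, either direction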;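 also: B-score of the F/F0 ratio slope over 7 to 12 s after thallium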
# ABCG2 block = human ABCG2 inhibition, ABCB1 as counter-screen. Q9UNQ0. IgMXP3 cells, JC-1 efflux, flow cytometry. inhibition, % at 6.6 µM. actives 0.1% (n = 190,000). AID 1325;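 active = inhibition above 80%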;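 also: 0% = DMSO and 100% = nicardipine control wells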
# Target sequence (Q9UNQ0 whole entry, looked up): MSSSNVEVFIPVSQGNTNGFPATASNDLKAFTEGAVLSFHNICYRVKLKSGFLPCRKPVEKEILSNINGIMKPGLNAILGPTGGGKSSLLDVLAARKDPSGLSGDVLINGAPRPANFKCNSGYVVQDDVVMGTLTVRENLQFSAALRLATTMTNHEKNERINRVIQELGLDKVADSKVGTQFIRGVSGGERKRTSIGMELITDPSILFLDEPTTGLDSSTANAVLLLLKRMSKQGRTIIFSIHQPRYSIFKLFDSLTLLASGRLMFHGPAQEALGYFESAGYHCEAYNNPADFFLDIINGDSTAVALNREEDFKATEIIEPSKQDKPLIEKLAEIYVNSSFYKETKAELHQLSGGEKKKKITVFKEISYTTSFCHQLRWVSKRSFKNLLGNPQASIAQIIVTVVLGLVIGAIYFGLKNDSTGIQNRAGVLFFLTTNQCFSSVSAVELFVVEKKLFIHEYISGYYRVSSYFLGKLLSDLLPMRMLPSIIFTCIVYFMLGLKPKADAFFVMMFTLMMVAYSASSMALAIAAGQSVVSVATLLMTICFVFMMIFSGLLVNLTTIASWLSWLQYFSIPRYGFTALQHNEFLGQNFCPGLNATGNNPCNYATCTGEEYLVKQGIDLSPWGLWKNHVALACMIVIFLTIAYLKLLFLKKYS
#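 Test system: IgMXP3 cells (ABCG2) mixed with DDAO far-red-labelled CCRF-Adr cells (ABCB1). Reagent: JC-1 transporter substrate. Compound dosing: single test compound dose, 6.6 µM final. Times: 10 min compound exposure, 25 °C. Detection: flow cytometry of retained JC-1 fluorescence. Read-out basis: efflux inhibition in percent versus controls. Controls: nicardipine and DMSO wells.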
# ROMK retest = retested hit modulating human ROMK potassium channel | shares compounds with ROMK mod | ROMK thallium flux, fluorescence ratio; stronger effect = lower value | normalized thallium flux (F/F0 slope) at 10 µM | actives 54% (n = 3,000);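 active = Flux at 10 µM at least 3 SD below or above vehicle control mean in one or both replicates; inconclusive = no clear call, values can overlap the other calls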
# Numbers without * were called inactive; i = inactive; ? = inconclusive; . = no result shown. The list is not random: actives were taken first. Their share in the collection is about 2.3%.
SMILES,Autophagy HCS,Ins promoter up,ABCB1 block,sdo1 growth,ROMK mod,ABCG2 block,ROMK retest
O=c1[nH]c2ccc(S(=O)(=O)NCCO)cc2[nH]1,i,0.62,0.2,.,1.51*,-1.0,0.0755
CCCCNC(=O)/C(C#N)=C/c1ccc(F)cc1F,i,0.67,0.5,.,-7.75*,4.1,0.046*
N#C/C(=C\c1ccccc1)C(=O)Nc1cc(S(=O)(=O)N2CCOCC2)ccc1N1CCCC1,i,-0.29,1.9,0.45,.,10.5,0.0563*
CCCCCc1ccc(OCCCC[n+]2ccccc2)c(CCCCC)c1,i,?,0.5,.,-4.92*,9.8,0.0552*
c1ccc(-c2nc(N3CCCCCC3)c3ccccc3n2)nc1,i,-1.52,1.0,-2.8,-2.74*,2.8,0.0592*
COc1cc(CN2CCCC(CO)(Cc3ccccc3C)C2)cc2c1OCO2 (stereo not drawn),i,-0.51,0.4,.,0.612,2.7,.
CNC(=S)N/N=C/c1ccc(-c2cc([N+](=O)[O-])ccc2Cl)o1,i,0.58,0.8,.,-0.0112,6.8,.
O=C(CCl)NC(Cc1ccccc1)c1ccccc1 (stereo not drawn),i,-1.05,0.0,.,-0.398,0.2,0.0872
CCCC(=O)Nc1nnc(SCC(=O)NCc2ccco2)s1,i,-0.13,-0.4,0.76,.,2.0,.
c1ccc(-n2cnc3cc(NCc4cccs4)ccc32)cc1,i,-0.23,0.3,-0.77,.,1.9,.
COc1ccc(Oc2ccc(S(=O)(=O)N3CCCCC3)cc2S(=O)(=O)N2CCCCC2)cc1,.,-0.97,.,.,-5.71*,.,0.0466*
CCOc1ccc2nc(NCCCNC(=O)c3cc(OC)c(OC)c(OC)c3)c(C#N)cc2c1,.,-0.99,.,.,.,.,0.0739
O=C(Nc1ccc(S(=O)(=O)N2CCCC2)cc1)c1ccc(CN2CCOCC2)cc1,i,0.48,0.7,0.8,-1.21,2.9,.
CCOC(=O)CCNC(=O)c1ccccc1Br,i,0.38,1.8,-1.13,.,26.7,0.0759
CSc1nc(C)c(C(=O)C[n+]2ccc(C)cc2)cc1C#N,i,-0.07,0.9,.,0.307,6.8,.
CC1(C)CN(c2cccc(Br)c2)C1=O,i,0.69,0.1,.,2.13*,-0.5,0.0732
O=C(c1ccncc1)N1CCN(C(=O)c2cccc3ccccc23)CC1,i,-0.6,0.2,-0.26,.,0.8,.
Cc1ccc(NC(=S)N(CCCN(C)C)Cc2cc3cc4c(cc3[nH]c2=O)OCO4)c(C)c1,i,0.28,0.3,.,-1.13,2.0,.
COc1ccc(Cn2cc3c(-c4ccc(F)cc4)nnc-3c3cc(OC)c(OC)cc32)cc1,i,-0.07,0.2,0.01,.,4.7,.
COCCCNC(=O)c1cccn2c(=O)c3cc4ccccc4cc3nc12,i,1.65,2.5,-0.88,.,-7.0,0.0539*
COc1ccc(/C=C2/C(=O)OCc3cc(OC)c(OC)cc32)cc1,i,-0.81,0.6,-1.07,2.55*,5.9,0.0885
Cn1c(=O)n(C)c2cc(NS(=O)(=O)c3ccc4c(c3)CCCC4)ccc21,i,.,0.0,-1.35,-2.03*,-1.9,?
O=C(c1ccccc1)c1cc(Cl)ccc1N1C(=O)C=CC1=O,i,0.36,0.4,.,-2.72*,-0.3,0.0619*
Cc1cc2ccccc2n1CCNC(=O)C1CCCC1,i,-0.88,0.3,-0.76,.,3.2,.
c1cc2c3c(cccc3c1)NC1(CCC3(CC1)Nc1cccc4cccc(c14)N3)N2,.,0.21,.,.,.,.,0.0495*
COc1cc(C(=O)N/N=C/c2sc(N3CCOCC3)nc2-c2ccccc2)cc(OC)c1OC,i,-1.57,1.0,.,0.599,8.9,.
COCCCNS(=O)(=O)c1ccc2[nH]c(=O)[nH]c2c1,.,0.18,.,.,.,.,.
Cc1ccc(C2CC(=O)NC(SCc3ccccc3)=C2C#N)cc1 (stereo not drawn),i,-1.02,0.8,-1.34,.,5.2,0.0659*
CC(=O)c1c(NC(=O)c2ccccc2)[nH]c(-c2ccccc2)nc1=S,i,.,-0.4,.,1.11,-1.7,.
